“And” between values parts separate entries of the source, which are not always exact repeats. Equal values may be shown once.
Tested on: HEK-293T
Test: Multiplex assay against HEK293T
Format: toxicity, cell-based
Conditions: human
Summary of the method: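 Compound was added to live cells that had been stained at seeding with Hoechst33342, BioTracker Green Microtubule Cytoskeleton Dye, MitoTracker Red and Annexin V Alexa Fluor 680, and imaging followed on a CQ1 microscope at 37°C and 5% CO2. CellPathfinder machine-learning gating divided cells into Hoechst high-intensity objects or normal cells, normal cells into healthy, pyknosed or fragmented nuclei, and pyknosed cells into mitotic or apoptotic. Tubulin, mitochondrial-mass and membrane-permeability phenotypes are per cents of healthy-nucleus cells.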

[1] = 12 h, 1 µM, compound concentration 1 uM
[2] = 12 h, 10 µM, compound concentration 10 uM
[3] = 24 h, 1 µM, compound concentration 1 uM
[4] = 24 h, 10 µM, compound concentration 10 uM
[5] = 48 h, 1 µM, compound concentration 1 uM
[6] = 48 h, 10 µM, compound concentration 10 uM

In the case of `CN1CC[C@@]23CCCC[C@@H]2[C@@H]1Cc1ccc(O)cc13.O=C(O)C(O)C(O)C(=O)O`, the “Population Apoptotic (%)” value [1] is reported as 5.07% and 6.25%, the “Population Fragmented Nuclei (%)” value [1] is reported as 0% and 2.38% and the “Population Healthy Nuclei (%)” value [1] is reported as 61.34% and 21.43%. For the same molecule, the “Population Hoechst High Intensity Objects (%)” value [1] was 0.28% and 0.59%, the “Population Membrane Permeable-Phenotype (%)” value [1] was 0% and the “Population Mitochondria Different-Phenotype (%)” value [1] was 31.51% and 13.89%. For the same molecule, the “Population Mitotic Cells (%)” value [1] was 94.93% and 93.75%, the “Population Normal (%)” value [1] was 99.72% and 99.41% and the “Population Pyknosed Nuclei (%)” value [1] was 38.66% and 76.19%. For the same molecule, the “Total Cell Count” value [1] was 358 and 169, the “Population Apoptotic (%)” value [2] was 7.34% and 9.57% and the “Population Fragmented Nuclei (%)” value [2] was 0.33% and 1.28%. The “Population Healthy Nuclei (%)” value [2] was 63.93% and 25%, the “Population Hoechst High Intensity Objects (%)” value [2] was 0% and the “Population Membrane Permeable-Phenotype (%)” value [2] was 0% and 2.56%. For the same molecule, the “Population Mitochondria Different-Phenotype (%)” value [2] was 30.77%, the “Population Mitotic Cells (%)” value [2] was 92.66% and 90.43% and the “Population Normal (%)” value [2] was 100%. The “Population Pyknosed Nuclei (%)” value [2] was 35.74% and 73.72%, the “Total Cell Count” value [2] was 305 and 156 and the “Population Apoptotic (%)” value [3] was 13.27% and 11.22%. For the same molecule, the “Population Fragmented Nuclei (%)” value [3] was 1.37% and 2.04%, the “Population Healthy Nuclei (%)” value [3] was 83.74% and 47.96% and the “Population Hoechst High Intensity Objects (%)” value [3] was 0.15% and 0.51%. The “Population Membrane Permeable-Phenotype (%)” value [3] was 1.27% and 3.19%, the “Population Mitochondria Different-Phenotype (%)” value [3] was 9.98% and 11.7% and the “Population Mitotic Cells (%)” value [3] was 86.73% and 88.78%. The “Population Normal (%)” value [3] was 99.85% and 99.49%, the “Population Tubulin-Different-Phenotype (%)” value [3] was 6.17% and 3.19% and the “Population Apoptotic (%)” value [4] was 10.81% and 11.46%. For the same molecule, the “Population Fragmented Nuclei (%)” value [4] was 0.62% and 0.67%, the “Population Healthy Nuclei (%)” value [4] was 76.45% and 35.33% and the “Population Hoechst High Intensity Objects (%)” value [4] was 0%. The “Population Membrane Permeable-Phenotype (%)” value [4] was 0.54% and 0%, the “Population Mitochondria Different-Phenotype (%)” value [4] was 20.54% and 11.32% and the “Population Mitotic Cells (%)” value [4] was 89.19% and 88.54%. The “Population Normal (%)” value [4] was 100%, the “Population Pyknosed Nuclei (%)” value [4] was 22.93% and 64% and the “Population Tubulin-Different-Phenotype (%)” value [4] was 12.16% and 9.43%. For the same molecule, the “Population Fragmented Nuclei (%)” value [5] was 4.07% and 2.37%, the “Population Healthy Nuclei (%)” value [5] was 87.05% and 78.04% and the “Population Hoechst High Intensity Objects (%)” value [5] was 0%. For the same molecule, the “Population Membrane Permeable-Phenotype (%)” value [5] was 3.59% and 4.18%, the “Population Mitochondria Different-Phenotype (%)” value [5] was 11.36% and 7.6% and the “Population Mitotic Cells (%)” value [5] was 97.89% and 83.33%. For the same molecule, the “Population Normal (%)” value [5] was 100%, the “Population Pyknosed Nuclei (%)” value [5] was 8.89% and 19.58% and the “Population Fragmented Nuclei (%)” value [6] was 2.47% and 1.7%. The “Population Healthy Nuclei (%)” value [6] was 87.64% and 68.94%, the “Population Hoechst High Intensity Objects (%)” value [6] was 0% and the “Population Membrane Permeable-Phenotype (%)” value [6] was 5.64% and 3.09%. The “Population Mitochondria Different-Phenotype (%)” value [6] was 15.29% and 22.84%, the “Population Mitotic Cells (%)” value [6] was 95.19% and 81.16% and the “Population Normal (%)” value [6] was 100%. The “Population Pyknosed Nuclei (%)” value [6] was 9.89% and 29.36%.

`NC1=NC(=O)/C(=C2\CCNC(=O)c3[nH]c4ccccc4c32)N1` was tested, and the “Population Apoptotic (%)” value [1] was 13.33% and 11.21%, the “Population Fragmented Nuclei (%)” value [1] was 2.11% and 2.19% and the “Population Hoechst High Intensity Objects (%)” value [1] was 0.52% and 0%. The “Population Membrane Permeable-Phenotype (%)” value [1] was 0.85% and 3.7%, the “Population Mitotic Cells (%)” value [1] was 86.67% and 88.79% and the “Population Normal (%)” value [1] was 99.48% and 100%. For the same molecule, the “Population Pyknosed Nuclei (%)” value [1] was 35.62% and 78.1%, the “Total Cell Count” value [1] was 381 and 137 and the “Population Apoptotic (%)” value [2] was 8.93% and 12.5%. For the same molecule, the “Population Fragmented Nuclei (%)” value [2] was 2.8% and 2.1%, the “Population Hoechst High Intensity Objects (%)” value [2] was 0% and the “Population Membrane Permeable-Phenotype (%)” value [2] was 1% and 0%. For the same molecule, the “Population Mitochondria Different-Phenotype (%)” value [2] was 33.83% and 15%, the “Population Mitotic Cells (%)” value [2] was 91.07% and 87.5% and the “Population Normal (%)” value [2] was 100%. The “Population Pyknosed Nuclei (%)” value [2] was 34.78% and 83.92%, the “Total Cell Count” value [2] was 322 and 143 and the “Population Apoptotic (%)” value [3] was 12% and 13.98%. The “Population Fragmented Nuclei (%)” value [3] was 1.99% and 1.92%, the “Population Healthy Nuclei (%)” value [3] was 77.28% and 38.46% and the “Population Hoechst High Intensity Objects (%)” value [3] was 0%. The “Population Membrane Permeable-Phenotype (%)” value [3] was 0.86% and 3.33%, the “Population Mitochondria Different-Phenotype (%)” value [3] was 12.45% and 11.67% and the “Population Mitotic Cells (%)” value [3] was 88% and 86.02%. For the same molecule, the “Population Normal (%)” value [3] was 100%, the “Population Pyknosed Nuclei (%)” value [3] was 20.73% and 59.62% and the “Population Tubulin-Different-Phenotype (%)” value [3] was 11.37% and 1.67%. The “Population Apoptotic (%)” value [4] was 14.91% and 16%, the “Population Fragmented Nuclei (%)” value [4] was 1.32% and 5.13% and the “Population Healthy Nuclei (%)” value [4] was 73.68% and 30.77%. The “Population Hoechst High Intensity Objects (%)” value [4] was 0%, the “Population Membrane Permeable-Phenotype (%)” value [4] was 0.89% and 6.25% and the “Population Mitochondria Different-Phenotype (%)” value [4] was 13.69% and 18.75%. For the same molecule, the “Population Mitotic Cells (%)” value [4] was 85.09% and 84%, the “Population Normal (%)” value [4] was 100% and the “Population Pyknosed Nuclei (%)” value [4] was 25% and 64.1%. For the same molecule, the “Population Tubulin-Different-Phenotype (%)” value [4] was 10.42% and 4.17%, the “Total Cell Count” value [4] was 456 and 156 and the “Population Apoptotic (%)” value [5] was 9.77% and 15.52%. For the same molecule, the “Population Fragmented Nuclei (%)” value [5] was 3.77% and 1.5%, the “Population Healthy Nuclei (%)” value [5] was 86.2% and 69.5% and the “Population Hoechst High Intensity Objects (%)” value [5] was 0.08% and 0%. The “Population Membrane Permeable-Phenotype (%)” value [5] was 3.85% and 3.6%, the “Population Mitochondria Different-Phenotype (%)” value [5] was 10.94% and 10.79% and the “Population Mitotic Cells (%)” value [5] was 90.23% and 84.48%. For the same molecule, the “Population Normal (%)” value [5] was 99.92% and 100%, the “Population Pyknosed Nuclei (%)” value [5] was 10.03% and 29% and the “Population Apoptotic (%)” value [6] was 6.19% and 12.05%. For the same molecule, the “Population Fragmented Nuclei (%)” value [6] was 2.47% and 2.35%, the “Population Healthy Nuclei (%)” value [6] was 85.57% and 58.69% and the “Population Hoechst High Intensity Objects (%)” value [6] was 0.25% and 0.93%. For the same molecule, the “Population Membrane Permeable-Phenotype (%)” value [6] was 2.16% and 0.8%, the “Population Mitochondria Different-Phenotype (%)” value [6] was 22.48% and 16.8% and the “Population Mitotic Cells (%)” value [6] was 93.81% and 87.95%. The “Population Normal (%)” value [6] was 99.75% and 99.07%.

Source: ChEMBL document CHEMBL5724801, “EUbOPEN Chemogenomics Library - Multiplex” (2024)
